For 98 compounds, cytotoxicity results are on record in ChEMBL document CHEMBL4513216, “Probing the Open Global Health Chemical Diversity Library for Multistage-Active Starting Points for Next-Generation Antimalarials” (ACS Infect Dis, 2020).

The data set is described as follows: Toxicity liver stage against HepG2, at 10uM. The format is cell-based. More on the design: test concentration 10 uM, cell line HepG2-A16-CD81EGFP. The conditions noted are these: human, HepG2-A16-CD81EGFP cells; read-out: INHIBITION
The essentials: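 Uninfected HepG2-A16-CD81EGFP cells, 3 × 10^3 per well, 1536-well, plated on prespotted compound at 10 μM final, parasite-free screening media added to match infected plates; puromycin 10 μM positive, DMSO 0.5% negative; run in parallel with 48 h PbLuc assay at 37 °C, 5% CO2; viability by CellTiter-Glo luminescence, normalized to controls.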
Regarding `CC(C)Cc1cc(CC2(NCc3ccccc3Cl)COC2)no1`, the cytotoxicity at 10 µM is -7.55%. As to `Cc1cccnc1CNC[C@H]1Cn2cc(-c3ccccc3)nc2CO1`, the cytotoxicity at 10 µM is -2.56%. To `O=C(NCCc1ccncc1)c1cccnc1OCC(F)(F)F` belongs 5.03%; to `O=C(c1cn(Cc2ccccc2)c2ncccc12)N1CCOCC1`, -0.142%.

Consider `CCOCC(=O)NCCc1nc(C)cc(C(F)(F)F)n1`, for which the cytotoxicity at 10 µM was -1.21%. To `COC(CNC(=O)C1CC1)c1ccc(C)s1` (stereo not drawn) belongs -3.08%; to `CN1C(Cn2cccn2)C[C@@H]2CN(Cc3nccs3)CC[C@@H]21` (stereo partly drawn), 3.8%.

`CN1CCc2cc(C(CNS(=O)(=O)c3cccs3)N3CCCC3)ccc21` (stereo not drawn): the cytotoxicity at 10 µM was found to be 2.66%. For `COC(=O)c1ccc(OC)c(Cn2cc(Br)cn2)c1`, the cytotoxicity at 10 µM is 3.05%. As for `O=C1CC(c2ccncc2)c2c(sc3c2CCCC3)N1` (stereo not drawn), the cytotoxicity at 10 µM was 5.57%. With `Cc1cc(N(C)C)nc(C2COCCN2Cc2nccn2C)n1` (stereo not drawn) the figure was -3.43%.

With `CCC(=O)N1CCC(c2nc(N3CCCC3)ncc2S(C)(=O)=O)CC1`, the cytotoxicity at 10 µM turned out to be 3.86%. With `Fc1ccccc1-c1cccc(C2CCCN(C3CCOCC3)C2)n1` (stereo not drawn) the figure was 0.22%. With `O=C(c1cncs1)N1CCc2[nH]nc(Nc3ccccc3)c2C1` the figure was 8.26%. Regarding `CCN1CCN(Cc2c(C3CCCC3)[nH]c3ncccc23)CC1`, the cytotoxicity at 10 µM was determined as 13.1%. `CN(Cc1ccc(F)cc1)CC1(O)CCN(C(=O)c2cccs2)C1` (stereo not drawn): the cytotoxicity at 10 µM is -12.6%. With `Cc1ncoc1C(=O)N1CC[C@@H](O)[C@@H](O)[C@H](N2CCC(F)(F)CC2)C1` the figure was 2.3%. To `Cn1cccc1C(=O)N1CCC(O)(CN2CCc3ccccc3C2)C1` (stereo not drawn) belongs 3.77%; to `Cc1ccccc1-c1cncc(C2CCN(C(=O)CN(C)C)CC2)n1`, 3.88%. Turning to `CN1CCCC(Cc2cncc(C(=O)NCC3CC3)c2)C1` (stereo not drawn), the cytotoxicity at 10 µM was -3.99%.

`COc1cccc([S+]([O-])CC(=O)NCc2cc(F)cc(F)c2)c1` (stereo not drawn): the cytotoxicity at 10 µM was -0.491%. To `CCC(NC(=O)c1ccco1)c1nc(C(F)(F)F)cs1` (stereo not drawn) belongs -0.183%; to `CCCc1c(C(=O)N2CCN(c3nccc(OC)n3)CC2)cnn1C`, 17.2%. Take `CS(=O)(=O)CCC(=O)N1CCC(c2ccc(F)c(F)c2)CC1`: the cytotoxicity at 10 µM was found to be 7.09%. To `CCc1noc(CN2CCN(C(=O)OC(C)(C)C)C(C)C2)n1` (stereo not drawn) belongs 2.53%; to `O=C1CCCN1CCCN1CCCC(Cn2cncn2)C1` (stereo not drawn), -1.82%. With `CC(C)CC1COCCN1C(=O)Cc1cccs1` (stereo not drawn) the figure was 5.84%; with `CC(NC(=O)N1CCc2sccc2C1)c1nncn1C` (stereo not drawn), -8.6%.

As to `O=C(c1cc2c([nH]c1=O)CCC2)N1CCCC1c1ccc(F)cc1` (stereo not drawn), the cytotoxicity at 10 µM is -6.14%.

Consider `CC(=O)N1CCC(c2nc(Cc3ccccc3)no2)C1` (stereo not drawn), for which the cytotoxicity at 10 µM was determined as 5.15%. With `O=c1[nH]ncc(NCCOc2ccc3c(c2)OCO3)c1Cl` the figure was 3.1%. To `Cc1cc(C(=O)NC2(c3cccc(F)c3)CCOCC2)no1` belongs 1.42%; to `COc1ccsc1C(=O)N1CCCC1c1c(C)nn(C)c1OC` (stereo not drawn), -0.561%. `Cc1noc(C)c1CNc1cccc(C(=O)N2CCCC(O)C2)c1` (stereo not drawn): the cytotoxicity at 10 µM was -6.08%. Take `CS(=O)(=O)CCCN1CCOC2(CCc3ccccc32)C1` (stereo not drawn): the cytotoxicity at 10 µM is -5.14%. In the case of `Cc1cc(=O)n(C)cc1NC(=O)NCc1cccc(F)c1`, the cytotoxicity at 10 µM was -5.3%. On to `OC(CN(Cc1ccccc1)Cc1cscn1)c1ccco1` (stereo not drawn), for which the cytotoxicity at 10 µM stood at 5.04%. In the case of `CSCc1cccc(NC(=O)N2CCC(N3CC=CC3)C2)c1` (stereo not drawn), the cytotoxicity at 10 µM is -1.83%. With `CNC(=O)c1ccc(Cn2ccnc2S(C)(=O)=O)cc1` the figure was -3.83%; with `Cc1cc(CS(=O)(=O)c2ccccc2)no1`, 10.5%.

For the compound `Cc1cccc(Sc2nccn(C)c2=O)c1`, the cytotoxicity at 10 µM came to 3.52%.

Turning to `CC(C)CS(=O)(=O)CC(=O)N(C)Cc1ccc(OC(F)F)cc1`, the cytotoxicity at 10 µM amounted to 1.13%.

As for `O=C(c1cc(Cl)cc(Cl)c1)N1CCN(c2nccs2)CC1`, the cytotoxicity at 10 µM was -5.69%.

With `COc1cccc2c1OCC(NC(=O)NCc1cccs1)C2` (stereo not drawn), the cytotoxicity at 10 µM is -11%.

Consider `CC(C)CNC(=O)C1=NOC2(CCN(Cc3cccc(C#N)c3)C2)C1` (stereo not drawn), for which the cytotoxicity at 10 µM came out at 8.37%. As to `COCCC1COC2(CCN(C(=O)c3cccn3C)CC2)C1` (stereo not drawn), the cytotoxicity at 10 µM is -80.7%.

For the compound `COCCO[C@H]1CCN(C(=O)c2cnccn2)[C@H]1Cc1ccncc1`, the cytotoxicity at 10 µM is -70.3%.

With `CN1CCN(Cc2ccncc2)Cc2cccnc21`, the cytotoxicity at 10 µM was -72.7%. To `COCc1cnc2n1CCN(C(=O)c1ocnc1C)C2C` (stereo not drawn) belongs -1.91%.

With `O=c1cc(Cn2cncn2)nc2n1CCCN(Cc1ccoc1)C2`, the cytotoxicity at 10 µM turned out to be 3.37%.

For `CC(C)Nc1nc(N2CCOCC2)nc2c1CN(CC(=O)N(C)C)CC2`, the cytotoxicity at 10 µM was 7.77%.

`O=C(N1CCCC1)N1CCN(CC2CC2)c2ncccc2C1`: the cytotoxicity at 10 µM was found to be 6.51%.

For `Fc1cccc(CN2CCO[C@H]3[C@@H](OCc4ccccn4)CC[C@@H]32)c1`, the cytotoxicity at 10 µM is -0.902%. For the compound `O=c1[nH][nH]cc1-c1ccnc(NCCc2ccc(F)cc2)n1`, the cytotoxicity at 10 µM came out at 3.44%. To `CC(C)NC(=O)NCc1cc(-c2ccco2)n(CC(F)(F)F)n1` belongs -12.8%; to `CC(C)[C@H](NS(C)(=O)=O)C(=O)NCc1cc(-c2ccccc2)nn1C`, -7.88%.

`CCn1c(CC2CCN(C(=O)C3CC(C(C)C)=NO3)CC2)nn(C)c1=O` (stereo not drawn): the cytotoxicity at 10 µM came out at 3.72%. To `c1ccc(SCCN2CCCC(Cn3ccnc3)C2)cc1` (stereo not drawn) belongs 2.92%. As to `OCC1(O)CCN(Cc2noc(-c3ccccc3)n2)CC1`, the cytotoxicity at 10 µM was -0.0739%. To `CCn1ccnc1CN(C)C1CCCN(CCCc2ccccc2)C1` (stereo not drawn) belongs 7.35%; to `CCN(CC)C(=O)[C@@H]1C[C@@H](NC(=O)c2cccn2C2CC2)CN1C`, -5.94%; to `COC(C)(C)CNC(=O)C1CCC(=O)N(C2CCCC2)C1` (stereo not drawn), -6.52%. To `CCN(Cc1noc(CC(C)C)n1)C[C@]1(O)CCCN2CCCC[C@@H]21` belongs -6.91%; to `CCSc1ccc(C(=O)N2CCC3(CCC(=O)N(C)C3)CC2)s1`, -11.2%; to `CC(=O)Nn1c(C)cc(CN2CCCN(Cc3ccncc3)CC2)c1C`, 5.63%. To `CN(Cc1ccccc1)c1ncccc1CNC1CCCC1` belongs -8.8%. Take `CC(=O)NCC1CCCN(Cc2nc(Cc3ccccc3F)no2)C1` (stereo not drawn): the cytotoxicity at 10 µM is -11.1%.

As for `Nc1cc(-c2cc[nH]n2)nc(N2CCCC2)n1`, the cytotoxicity at 10 µM turned out to be 1.56%. With `CCOc1ccccc1OCCN(C)Cc1nccn1C` the figure was -3.8%; with `CCCN1CCCn2nc(CNS(=O)(=O)c3ccc(F)cc3)cc2C1`, -8.57%. Turning to `CN1CCN(Cc2ccccc2Oc2nccc3occc23)CC1`, the cytotoxicity at 10 µM is 5.83%. With `CCN1CC2(CCN(Cc3nc(CSC)no3)CC2)CC1=O` the figure was -1.41%; with `NCC1Cc2cc(-c3nccc(N4CCC(O)CC4)n3)cc(F)c2O1` (stereo not drawn), 14.2%; with `Cc1ccc(N2C[C@@H](CN3CCOCC3)[C@@H](CO)C2)nn1`, 7.13%.

With `CS(=O)(=O)N1CCC(c2nnc(CN3CCCC3)n2C2CC2)CC1`, the cytotoxicity at 10 µM is -6.6%. With `CC(C)c1nc(CN(C)Cc2ccc(F)cc2)cs1` the figure was -8.81%.

On to `CCn1nc2nc(SCC(=O)O)cc(C(F)F)c2c1C`, for which the cytotoxicity at 10 µM is -3.78%. For `CCn1ncc(-c2cc(C(F)F)n3nc(CCC(=O)O)nc3n2)c1C`, the cytotoxicity at 10 µM is -9.44%. With `Cc1cc2ccccc2n1CCC(=O)NCc1ncc[nH]1` the figure was 4.37%; with `N#Cc1ccc(CNCCn2cccn2)c(F)c1`, -4.22%; with `COCCOc1ccc(C(=O)N2CCCC(n3cncn3)C2)cn1` (stereo not drawn), -11.7%. With `O=C(CCNc1ncccn1)NCCOc1ccc2c(c1)CCC2` the figure was -4.54%.

As for `Cc1cc(C)n(CC2CN(CCOc3cccc(C#N)c3)CCO2)n1` (stereo not drawn), the cytotoxicity at 10 µM is -10.9%. To `Cc1ccc(-c2cc(CNC(=O)N3CCOC(C)C3)on2)cc1` (stereo not drawn) belongs -6.09%. Take `Cc1noc(C(C)N2CCN(CCCN3CCCC3=O)CC2)n1` (stereo not drawn): the cytotoxicity at 10 µM was -2.73%. With `CN(c1ccc(C(C)(C)C)cc1)S(=O)(=O)c1cc(C(=O)O)cs1` the figure was -6.19%; with `CC(C)c1cc(NC(=O)CN2CCNC(=O)C2)on1`, -11.6%.

For `O=S(=O)(CCNC1CCc2ncnn2C1)c1ccccc1` (stereo not drawn), the cytotoxicity at 10 µM is -5.58%.

On to `CN(C)c1ncc(-c2cncnc2)c(C2CNCCO2)n1` (stereo not drawn), for which the cytotoxicity at 10 µM is 1.69%. As for `O=C(C[C@@H]1COC[C@H]2CN(C3CCCC3)C[C@@H]12)NCc1cccnc1`, the cytotoxicity at 10 µM was found to be 6.84%. `Cn1cc(CN2CCc3ccc(=O)n(Cc4ccncc4)c3CC2)cn1`: the cytotoxicity at 10 µM was determined as 3.97%. To `CN(C)c1ncnc2c1CCN(C(=O)c1cccnc1)CC2` belongs -79.8%; to `O=C(Nc1cccc(CNCc2cccs2)c1)C1CC1`, -8.3%.

With `Cc1cc(CN2C[C@@H]3COC[C@]3(CNC(=O)c3ccco3)C2)no1`, the cytotoxicity at 10 µM is -71.1%. With `O=C(C1CC(F)(F)C1)N1C[C@@H]2CN(CC3CCCC3)CCO[C@@H]2C1` the figure was -8.02%; with `CC(C)N(C)Cc1cncc2c1CCN(Cc1ccoc1)C2`, -109%; with `O=c1[nH]c2cn(-c3cccc(F)c3)c(=O)n2n1Cc1ccccc1Cl`, 4.9%. As to `CC(C)(C)C(N)C1=NC(=C2N=CN=N2)NO1` (stereo not drawn), the cytotoxicity at 10 µM was -16.9%.
